In ChEMBL document CHEMBL3232882, “N-Acyl-phosphoramidates as potential novel form of gemcitabine prodrugs” (Bioorg Med Chem, 2014):
Activity calls are given as the source filed them. The rule behind the calls is not given here.

Columns and labels:
Escherichia coli [1] = assay: Activity of Escherichia coli DNA polymerase 1 without 3' to 5'-exonucleolytic activity after 2 hrs by single base extension reaction based electrophoresis method
Summary of the method: (§1)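 Test compound with KF+ or KF- (1U) in 0.05 M Tris-HCl pH 8.0, 5 mM MgCl2, 1 mM DTT, 2 h at 37 °C, then heat-denatured. Read-out was 20% PAGE/7 M urea, autoradiography and quantitation of n+1 product; dCTP reaction served as control.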

Thermococcus sp. 9oN-7 [2] = assay: Activity of Thermococcus sp. 9oN-7 therminator DNA polymerase after 2 hrs by single base extension reaction based electrophoresis method
[3] = molecular target: Adenosine 5'-monophosphoramidase HINT1 (Oryctolagus cuniculus, UniProt P80912); assay: Stability assessed as rabbit recombinant HINT1-mediated compound hydrolysis at 1 mM after 22 hrs by RP-HPLC analysis; type: ADME; details: 1000 µM
Chain of Adenosine 5'-monophosphoramidase HINT1 (P80912 whole entry): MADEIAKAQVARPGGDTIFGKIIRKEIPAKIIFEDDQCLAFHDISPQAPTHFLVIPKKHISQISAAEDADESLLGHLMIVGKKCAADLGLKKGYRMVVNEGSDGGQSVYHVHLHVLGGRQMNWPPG
Summary of the method: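 Recombinant Hint-1 was expressed from pSGA02-HINT in E. coli BL21, purified on AMP-agarose, and dialysed into 20 mM Tris pH 7.5/150 mM NaCl. Substrate 1 mM in 20 mM Na-HEPES pH 7.2, 0.5 mM MgCl2 with rHint-1, 22 h at 37 °C. Analysed by C18 RP-HPLC at 260 nm via peak integration; mean ± SE of at least duplicate.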

K562 = assay: Cytotoxicity against human K562 cells assessed as reduction of cell survival after 48 hrs by MTT assay; type: functional, cell-based; details: K562, 48 h
Summary of the method: (§2)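 HUVEC (from fresh umbilical cords, gelatin-coated dishes, RPMI 1640 with 20% FBS, heparin, ECGF) and K562 (RPMI 1640, 10% FCS) were seeded at 7×10^3 per well. After 24 h, exposure for 48 h to compounds from 100 mM aqueous stock, final 1 mM down to 1×10^-6 mM. MTT read at 570/650 nm; untreated = 100%; IC50 from dose-response curves, mean of 2 experiments in triplicate.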

HUVEC = assay: Cytotoxicity against HUVEC assessed as cell after 48 hrs by MTT assay; type: cell-based; details: Homo sapiens; summary of the method: as §2
HeLa [4] = assay: Cytotoxicity against human HeLa cells assessed as reduction of cell survival after 72 hrs by MTT assay; type: functional, cell-based
Summary of the method: (§3)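 HeLa seeded at 7×10^3 and CFPAC at 10^4 per well in RPMI 1640 with 10% FCS under 5% CO2. After 24 h, exposure to compounds (aqueous 100 mM stock; final 1 mM to 1×10^-6 mM) for 72 or 96 h. MTT 2 h, formazan dissolved in 20% SDS/50% DMF pH 4.7, A570/650. Untreated cells = 100%; IC50 from dose-response curves, 2 independent experiments in triplicate.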

HeLa [5] = assay: Cytotoxicity against human HeLa cells assessed as reduction of cell survival after 96 hrs by MTT assay; type: functional, cell-based; summary of the method: as §3
CFPAC-1 [6] = assay: Cytotoxicity against human CFPAC-1 cells assessed as reduction of cell survival after 72 hrs by MTT assay; type: functional, cell-based; details: CFPAC-1, 72 h; summary of the method: as §3
CFPAC-1 [7] = assay: Cytotoxicity against human CFPAC-1 cells assessed as reduction of cell survival after 96 hrs by MTT assay; type: functional, cell-based; details: CFPAC-1, 96 h; summary of the method: as §3
Escherichia coli [8] = assay: Activity of Escherichia coli DNA polymerase 1 with 3' to 5'-exonucleolytic activity after 2 hrs by single base extension reaction based electrophoresis method; summary of the method: as §1
[9] = Inhibition of Escherichia coli DNA polymerase 1 with 3' to 5'-exonucleolytic activity using dCTP as substrate assessed as single base extension reaction after 2 hrs
Summary of the method: (§4)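 Compound (0.4–2.0 mM; 1- to 5-fold over dCTP) added together with 0.4 mM dCTP in 0.05 M Tris-HCl pH 8.0, 5 mM MgCl2, 1 mM DTT, 2 h at 37 °C. The n+1 product was quantified after 20% PAGE/7 M urea and autoradiography; EC50 is the concentration giving 50% inhibition.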

[10] = Inhibition of Escherichia coli DNA polymerase 1 without 3' to 5'-exonucleolytic activity using dCTP as substrate assessed as single base extension reaction after 2 hrs; summary of the method: as §4
[11] = molecular target: T1, DNA polymerase alpha catalytic subunit (Homo sapiens, UniProt P09884); assay: Inhibition of human DNA polymerase alpha using dCTP as substrate assessed as single base extension reaction after 2 hrs
T1 sequence (P09884 whole entry): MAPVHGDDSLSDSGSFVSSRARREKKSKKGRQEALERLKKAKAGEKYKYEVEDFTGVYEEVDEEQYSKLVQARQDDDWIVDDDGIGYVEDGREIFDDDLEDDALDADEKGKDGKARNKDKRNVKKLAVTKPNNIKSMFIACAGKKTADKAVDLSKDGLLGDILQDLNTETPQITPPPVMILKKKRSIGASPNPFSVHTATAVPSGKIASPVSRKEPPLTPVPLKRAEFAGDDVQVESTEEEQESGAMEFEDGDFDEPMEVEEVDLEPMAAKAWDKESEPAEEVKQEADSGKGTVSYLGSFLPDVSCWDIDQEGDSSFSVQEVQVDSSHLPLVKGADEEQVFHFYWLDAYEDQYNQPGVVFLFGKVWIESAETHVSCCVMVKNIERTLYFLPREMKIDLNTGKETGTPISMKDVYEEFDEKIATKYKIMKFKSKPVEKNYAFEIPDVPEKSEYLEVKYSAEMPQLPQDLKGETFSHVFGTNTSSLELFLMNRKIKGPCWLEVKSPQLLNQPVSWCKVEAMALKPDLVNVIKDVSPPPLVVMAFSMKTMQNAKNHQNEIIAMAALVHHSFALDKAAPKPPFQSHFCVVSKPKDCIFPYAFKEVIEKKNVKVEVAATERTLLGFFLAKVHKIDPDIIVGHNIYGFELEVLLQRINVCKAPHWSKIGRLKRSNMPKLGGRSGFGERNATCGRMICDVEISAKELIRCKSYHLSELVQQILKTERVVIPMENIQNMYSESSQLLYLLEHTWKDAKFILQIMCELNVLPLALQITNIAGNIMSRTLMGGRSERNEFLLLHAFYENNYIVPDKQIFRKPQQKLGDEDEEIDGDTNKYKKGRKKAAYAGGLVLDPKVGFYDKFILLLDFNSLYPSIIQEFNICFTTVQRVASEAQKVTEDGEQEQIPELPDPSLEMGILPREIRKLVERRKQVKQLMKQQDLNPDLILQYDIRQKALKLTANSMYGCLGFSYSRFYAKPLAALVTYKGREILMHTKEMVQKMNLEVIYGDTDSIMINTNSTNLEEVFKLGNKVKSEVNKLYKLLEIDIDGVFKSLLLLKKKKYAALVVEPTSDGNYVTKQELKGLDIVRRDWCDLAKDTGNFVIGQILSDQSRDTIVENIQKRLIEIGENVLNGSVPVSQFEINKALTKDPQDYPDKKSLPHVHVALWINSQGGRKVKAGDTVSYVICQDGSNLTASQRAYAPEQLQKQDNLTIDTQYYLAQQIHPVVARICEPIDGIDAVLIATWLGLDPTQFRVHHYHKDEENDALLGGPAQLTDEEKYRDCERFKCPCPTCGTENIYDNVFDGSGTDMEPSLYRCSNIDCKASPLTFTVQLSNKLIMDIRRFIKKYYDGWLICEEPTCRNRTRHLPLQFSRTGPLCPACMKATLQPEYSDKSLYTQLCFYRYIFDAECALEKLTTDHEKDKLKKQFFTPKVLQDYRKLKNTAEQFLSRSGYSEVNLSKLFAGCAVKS

[12] = molecular target: T2, HINT1 (adenosine 5'-monophosphoramidase) (Homo sapiens, UniProt P49773); assay: Stability in human HeLa cell lysate assessed as HINT-1-mediated phosphoramidase activity by measuring compound remaining at 1 mM after 22 hrs by RP-HPLC analysis relative to control; type: ADME, cell-based; details: read-out: Stability
T2 sequence (P49773 whole entry): as the sequence (P80912 whole entry) above, with Q37R, A65V, A69D, K91N, N122H counted along it
Summary of the method: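 HeLa lysate from confluent cells, sonicated in PBS with protease inhibitors. Substrate 1 mM in 20 mM Na-HEPES pH 7.2, 0.5 mM MgCl2, 22 h at 37 °C. Ice-quenched, heat-denatured, centrifuged. C18 RP-HPLC (acetonitrile 0–8% in 0.1 M TEAB pH 7.4) at 260 nm; intact substrate quantified by peak integration; mean ± SE of at least duplicate.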

[13] = molecular target: T2, HINT1 (adenosine 5'-monophosphoramidase); assay: Stability in human K562 cell lysate assessed as HINT-1-mediated phosphoramidase activity by measuring compound remaining at 1 mM after 22 hrs by RP-HPLC analysis relative to control; type: ADME, cell-based; details: read-out: Stability
Summary of the method: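 K562 lysate from confluent cells, scraped and sonicated in PBS with protease inhibitors. Substrate 1 mM in 20 mM Na-HEPES pH 7.2, 0.5 mM MgCl2, with lysate protein, 22 h at 37 °C. Quenched on ice, heat-denatured, centrifuged. Supernatant analysed by C18 RP-HPLC (0–8% acetonitrile in 0.1 M TEAB pH 7.4, 20 min) at 260 nm. Peaks integrated; products identified by co-injection; mean ± SE, at least duplicate.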

Thermococcus sp. 9oN-7 [14] = assay: Inhibition of Thermococcus sp. 9oN-7 therminator DNA polymerase assessed as single base extended product level after 1 hr by single base extension reaction based electrophoresis method; set-up: concentration or dose not given beside the values

| SMILES | Activity (Escherichia coli [1]) | Activity (Thermococcus sp. 9oN-7 [2]) | Stability [3] | Activity (Escherichia coli [8]) | EC50 [9] [mM] | EC50 [10] [mM] | EC50 [11] [µM] | remaining at 22 h, 1000 µM [12] [%] | remaining at 22 h, 1000 µM [13] [%] | Activity (Thermococcus sp. 9oN-7 [14]) [%] | IC50 (K562) [µM] | IC50 (HUVEC) [µM] | IC50 (HeLa [4]) [µM] | IC50 (HeLa [5]) [µM] | IC50 (CFPAC-1 [6]) [nM] | IC50 (CFPAC-1 [7]) [nM] |
| --- | --- | --- | --- | --- | --- | --- | --- | --- | --- | --- | --- | --- | --- | --- | --- | --- |
| Nc1ccn([C@@H]2O[C@H](COP(=O)(S)NC(=O)c3ccccc3)[C@@H](O)C2(F)F)c(=O)n1 (some centres not stated) | inactive | inactive | Stable | inactive | 1.03 | 0.99 | 350 | 100 | 91.5 | 100 | 800 | > 1000 | 900 | 650 | 425000 | 315000 |
| CC(=O)N1CCC[C@H]1C(=O)NP(=O)(S)OC[C@H]1O[C@@H](n2ccc(N)nc2=O)C(F)(F)[C@@H]1O (some centres not stated) | inactive | inactive | Stable | inactive | > 2 | > 2 | > 500 | 100 | 85.3 | 100 | > 1000 | 800 | 500 | 450 | 350000 | 310000 |
| Nc1ccn([C@@H]2O[C@H](COP(=O)(O)NC(=O)c3ccncc3)[C@@H](O)C2(F)F)c(=O)n1 | inactive | inactive | Stable | inactive | > 2 | > 2 | > 500 | 76.7 | 82.8 | 100 | 0.1 | 0.05 | 10 | 0.9 | 620 | 450 |

Now from value to molecule, other results behind:

| Activity (Escherichia coli [1]) | Activity (Thermococcus sp. 9oN-7 [2]) | Stability [3] | Activity (Escherichia coli [8]) | EC50 [9] [mM] | EC50 [10] [mM] | EC50 [11] [µM] | remaining at 22 h, 1000 µM [12] [%] | remaining at 22 h, 1000 µM [13] [%] | Activity (Thermococcus sp. 9oN-7 [14]) [%] | SMILES | IC50 (K562) [µM] | IC50 (HUVEC) [µM] | IC50 (HeLa [4]) [µM] | IC50 (HeLa [5]) [µM] | IC50 (CFPAC-1 [6]) [nM] | IC50 (CFPAC-1 [7]) [nM] |
| --- | --- | --- | --- | --- | --- | --- | --- | --- | --- | --- | --- | --- | --- | --- | --- | --- |
| inactive | inactive | Stable | inactive | > 2 | > 2 | > 500 | 71 | 45.9 | 100 | CC(=O)N[C@@H](Cc1ccccc1)C(=O)NP(=O)(O)OC[C@H]1O[C@@H](n2ccc(N)nc2=O)C(F)(F)[C@@H]1O | 80 | 200 | > 1000 | 45 | 420 | 450 |
| – | – | – | – | 0.54 | 0.49 | – | – | – | – | Nc1ncnc2c1ncn2[C@H]1C[C@H](O)[C@@H](COP(=O)(O)NC(=O)c2cccnc2)O1 | – | – | – | – | – | – |
| inactive | inactive | Stable | inactive | 0.68 | 1.16 | 410 | 89.6 | 80.2 | 100 | CC(=O)N1CCC[C@H]1C(=O)NP(=O)(O)OC[C@H]1O[C@@H](n2ccc(N)nc2=O)C(F)(F)[C@@H]1O | 30 | 10 | 80 | 0.8 | 620 | 550 |
